# ChEMBL document CHEMBL4354828, “Discovery of Taniborbactam (VNRX-5133): A Broad-Spectrum Serine- and Metallo-β-lactamase Inhibitor for Carbapenem-Resistant Bacterial Infections” (J Med Chem, 2020)
# Columns and labels:
# Escherichia coli [1] = experiment: Antibacterial activity against Escherichia coli J53 expressing SHV5/ AmpC/TEM-1 after 16 to 20 hrs by CLSI-based microbroth dilution method; type: functional
# Staphylococcus aureus [2] = experiment: Antibacterial activity against methicillin resistant Staphylococcus aureus 33591 after 16 to 20 hrs by CLSI-based microbroth dilution method; type: functional
# Pseudomonas aeruginosa [3] = experiment: Antibacterial activity against wild type Pseudomonas aeruginosa 27853 after 16 to 20 hrs by CLSI-based microbroth dilution method; type: functional
# Escherichia coli [4] = experiment: Antibacterial activity against wild type Escherichia coli ATCC 25922 after 16 to 20 hrs by CLSI-based microbroth dilution method; type: functional
# Klebsiella pneumoniae [5] = experiment: Antibacterial activity against Klebsiella pneumoniae 11978 expressing OXA-48 after 16 to 20 hrs by CLSI-based microbroth dilution method; type: functional
# Staphylococcus aureus [6] = experiment: Antibacterial activity against wild type Staphylococcus aureus ATCC 29213 after 16 to 20 hrs by CLSI-based microbroth dilution method; type: functional
# Klebsiella pneumoniae [7] = experiment: Antibacterial activity against Klebsiella pneumoniae A-1797 expressing KPC-2/VIM-4/CMY-4 after 16 to 20 hrs by CLSI-based microbroth dilution method; type: functional
# Klebsiella pneumoniae [8] = experiment: Antibacterial activity against Klebsiella pneumoniae UMM expressing SHV5/KPC-2/TEM-1 after 16 to 20 hrs by CLSI-based microbroth dilution method; type: functional
# Pseudomonas aeruginosa [9] = experiment: Antibacterial activity against Pseudomonas aeruginosa Ps296 AmpC/VIM-2/TEM-1 after 16 to 20 hrs by CLSI-based microbroth dilution method; type: functional
# Enterobacter cloacae [10] = experiment: Antibacterial activity against Enterobacter cloacae 144200 expressing p99 AmpC after 16 to 20 hrs by CLSI-based microbroth dilution method; type: functional
# Klebsiella pneumoniae [11] = experiment: Antibacterial activity against wild type Klebsiella pneumoniae CI 09 after 16 to 20 hrs by CLSI-based microbroth dilution method; type: functional
# Klebsiella aerogenes = experiment: Antibacterial activity against Enterobacter aerogenes 188548 expressing AmpC after 16 to 20 hrs by CLSI-based microbroth dilution method; type: functional
# [12] = Inhibition of bacterial NDM-1 using cefepime as substrate preincubated for 15 mins followed by susbtrate addition and measured after 10 mins by spectrophotometric method; set-up: species or system Bacteria
# Pseudomonas aeruginosa [13] = experiment: Inhibition of KPC-2/PDC-42 in Pseudomonas aeruginosa CDC-0356 assessed as meropenem antibacterial activity at 4 ug/ml after 16 to 20 hrs by CLSI-based microbroth dilution method (reference value: […] ug/ml)
# [14] = Inhibition of bacterial SHV-5 using cefotaxime as substrate preincubated for 15 mins followed by susbtrate addition and measured after 10 mins by spectrophotometric method; set-up: species or system Bacteria
# Enterobacter cloacae [15] = experiment: Inhibition of TEM/CTX-M/SHV/Cephalosporinase in Enterobacter cloacae CH23 assessed as cefepime antibacterial activity at 4 ug/ml after 16 to 20 hrs by CLSI-based microbroth dilution method (Rvb > […] ug/ml)
# Pseudomonas aeruginosa [16] = experiment: Inhibition of KPC-2/PDC-42 in Pseudomonas aeruginosa CDC-0356 assessed as piperacillin antibacterial activity at 16 ug/ml after 16 to 20 hrs by CLSI-based microbroth dilution method (Rvb > […] ug/ml)
# Escherichia coli [17] = experiment: Inhibition of NDM-1/CMY-6/OXA-1 in Escherichia coli CDC-0055 assessed as piperacillin antibacterial activity at 16 ug/ml after 16 to 20 hrs by CLSI-based microbroth dilution method
# Method in brief: (§1)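 MDR β-lactamase-producing Gram-negative clinical isolates. […] MIC was reported as the inhibitor concentration that restores the partner's antibacterial activity.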
# [18] = Inhibition of bacterial IMP-1 using nitrocefin as substrate preincubated for 15 mins followed by susbtrate addition and measured after 10 mins by spectrophotometric method; set-up: species or system Bacteria
# Escherichia coli [19] = experiment: Inhibition of NDM-1/CMY-6/OXA-1 in Escherichia coli CDC-0055 assessed as cefepime antibacterial activity at 8 ug/ml after 16 to 20 hrs by CLSI-based microbroth dilution method; method in brief: as §1
# Pseudomonas aeruginosa [20] = experiment: Inhibition of VIM in Pseudomonas aeruginosa CDC-0457 assessed as cefepime antibacterial activity at 8 ug/ml after 16 to 20 hrs by CLSI-based microbroth dilution method
# Escherichia coli [21] = experiment: Inhibition of TEM/CTX-M/SHV/Cephalosporinase in Escherichia coli EC1552 assessed as cefepime antibacterial activity at 4 ug/ml after 16 to 20 hrs by CLSI-based microbroth dilution method (reference value: […] ug/ml)
# [22] = Inhibition of bacterial VIM-2 using nitrocefin as substrate preincubated for 15 mins followed by susbtrate addition and measured after 10 mins by spectrophotometric method; set-up: species or system Bacteria
# Method in brief: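 Purified β-lactamase inhibition. IC50 values are the average of duplicates unless otherwise indicated.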
# [23] = Inhibition of bacterial OXA-48 using nitrocefin as substrate preincubated for 15 mins followed by susbtrate addition and measured after 10 mins by spectrophotometric method; set-up: species or system Bacteria
# Escherichia coli [24] = experiment: Inhibition of NDM-1/CMY-6/OXA-1 in Escherichia coli CDC-0055 assessed as meropenem antibacterial activity at 4 ug/ml after 16 to 20 hrs by CLSI-based microbroth dilution method (reference value: […] ug/ml)
# Klebsiella pneumoniae [25] = experiment: Inhibition of VIM-1/VIM-2/VIM-4/NDM-1 in Klebsiella pneumoniae assessed as cefepime antibacterial activity at 4 ug/ml after 16 to 20 hrs by CLSI-based microbroth dilution method
# Escherichia coli [26] = experiment: Inhibition of NDM in Escherichia coli CDC-0452 assessed as piperacillin antibacterial activity at 16 ug/ml after 16 to 20 hrs by CLSI-based microbroth dilution method (Rvb > […] ug/ml)
# Pseudomonas aeruginosa [27] = experiment: Inhibition of KPC-2/PDC-42 in Pseudomonas aeruginosa CDC-0356 assessed as cefepime antibacterial activity at 8 ug/ml after 16 to 20 hrs by CLSI-based microbroth dilution method (Rvb > […] ug/ml)
# [28] = system: Klebsiella pneumoniae ATCC BAA-1705; experiment: Inhibition of KPC-2 in Klebsiella pneumoniae ATCC BAA 1705 assessed as meropenem antibacterial activity at 4 ug/ml after 16 to 20 hrs by CLSI-based microbroth dilution method (reference value: […] ug/ml)
# Escherichia coli [29] = experiment: Inhibition of VIM-1/VIM-2/VIM-4/NDM-1 in Escherichia coli assessed as cefepime antibacterial activity at 4 ug/ml after 16 to 20 hrs by CLSI-based microbroth dilution method
# Method in brief: (§2)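 Panel of 14 clinical isolates expressing class B VIM- or NDM-type MBLs: E. coli (4), E. cloacae (2), K. pneumoniae (4), P. aeruginosa (1), A. baumannii (3).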
# [30] = Inhibition of bacterial CMY-2 using nitrocefin as substrate preincubated for 15 mins followed by susbtrate addition and measured after 10 mins by spectrophotometric method; set-up: species or system Bacteria
# Enterobacter cloacae [31] = experiment: Inhibition of VIM-1/VIM-2/VIM-4/NDM-1 in Enterobacter cloacae assessed as cefepime antibacterial activity at 4 ug/ml after 16 to 20 hrs by CLSI-based microbroth dilution method; method in brief: as §2
# Acinetobacter baumannii = experiment: Inhibition of VIM-1/VIM-2/VIM-4/NDM-1 in Acinetobacter baumannii assessed as cefepime antibacterial activity at 4 ug/ml after 16 to 20 hrs by CLSI-based microbroth dilution method; method in brief: as §2
# Escherichia coli [32] = experiment: Inhibition of NDM in Escherichia coli CDC-0452 assessed as meropenem antibacterial activity at 4 ug/ml after 16 to 20 hrs by CLSI-based microbroth dilution method (reference value: […] ug/ml)
# Pseudomonas aeruginosa [33] = experiment: Inhibition of VIM-1/VIM-2/VIM-4/NDM-1 in Pseudomonas aeruginosa assessed as cefepime antibacterial activity at 4 ug/ml after 16 to 20 hrs by CLSI-based microbroth dilution method; method in brief: as §2
# Pseudomonas aeruginosa [34] = experiment: Inhibition of VIM in Pseudomonas aeruginosa CDC-0457 assessed as meropenem antibacterial activity at 4 ug/ml after 16 to 20 hrs by CLSI-based microbroth dilution method
# Klebsiella pneumoniae [35] = experiment: Inhibition of TEM/CTX-M/SHV in Klebsiella pneumoniae 9032 assessed as cefepime antibacterial activity at 4 ug/ml after 16 to 20 hrs by CLSI-based microbroth dilution method (reference value: […] ug/ml)
# [36] = Inhibition of bacterial KPC-2 using imipenem as substrate preincubated for 15 mins followed by susbtrate addition and measured after 10 mins by spectrophotometric method; set-up: species or system Bacteria
# [37] = Inhibition of bacterial CTX-M-15 using cefotaxime as substrate preincubated for 15 mins followed by susbtrate addition and measured after 10 mins by spectrophotometric method; set-up: species or system Bacteria
smiles,measurement,setting,value
Cc1onc(-c2ccccc2)c1C(=O)N[C@@H]1C(=O)N2[C@@H]1SC(C)(C)[C@@H]2C(=O)O [OXACILLIN],MIC,Escherichia coli [1],> 128 µg/mL
same,MIC,Staphylococcus aureus [2],> 128 µg/mL
same,MIC,Pseudomonas aeruginosa [3],> 128 µg/mL
same,MIC,Escherichia coli [4],> 128 µg/mL
same,MIC,Klebsiella pneumoniae [5],> 128 µg/mL
same,MIC,Staphylococcus aureus [6],0.125 µg/mL
same,MIC,Klebsiella pneumoniae [7],> 128 µg/mL
same,MIC,Klebsiella pneumoniae [8],> 128 µg/mL
same,MIC,Pseudomonas aeruginosa [9],> 128 µg/mL
same,MIC,Enterobacter cloacae [10],> 128 µg/mL
same,MIC,Klebsiella pneumoniae [11],> 128 µg/mL
same,MIC,Klebsiella aerogenes,> 128 µg/mL
C[C@]1(Cn2ccnn2)[C@H](C(=O)O)N2C(=O)C[C@H]2S1(=O)=O [TAZOBACTAM],IC50,[12],> 100000 nM
same,MIC,Pseudomonas aeruginosa [13],> 16 µg/mL
same,IC50,[14],15 nM
same,MIC,Enterobacter cloacae [15],> 16 µg/mL
same,MIC,Pseudomonas aeruginosa [16],> 16 µg/mL
same,MIC,Escherichia coli [17],> 16 µg/mL
same,IC50,[18],> 100000 nM
same,MIC,Escherichia coli [19],> 16 µg/mL
same,MIC,Pseudomonas aeruginosa [20],> 16 µg/mL
same,MIC,Escherichia coli [21],4 µg/mL
same,IC50,[22],> 100000 nM
same,IC50,[23],550 nM
same,MIC,Escherichia coli [24],> 16 µg/mL
same,MIC50,Klebsiella pneumoniae [25],> 32 µg/mL
same,MIC90,Klebsiella pneumoniae [25],> 32 µg/mL
same,MIC,Escherichia coli [26],> 16 µg/mL
same,MIC,Pseudomonas aeruginosa [27],> 16 µg/mL
same,MIC,[28],8 µg/mL
same,MIC50,Escherichia coli [29],> 32 µg/mL
same,MIC90,Escherichia coli [29],> 32 µg/mL
same,IC50,[30],410 nM
same,MIC50,Enterobacter cloacae [31],> 32 µg/mL
same,MIC90,Enterobacter cloacae [31],> 32 µg/mL
same,MIC50,Acinetobacter baumannii,> 32 µg/mL
same,MIC90,Acinetobacter baumannii,> 32 µg/mL
same,MIC,Escherichia coli [32],> 16 µg/mL
same,MIC50,Pseudomonas aeruginosa [33],> 32 µg/mL
same,MIC90,Pseudomonas aeruginosa [33],> 32 µg/mL
same,MIC,Pseudomonas aeruginosa [34],> 16 µg/mL
same,MIC,Klebsiella pneumoniae [35],4 µg/mL
same,IC50,[36],1700 nM
same,IC50,[37],1 nM
C[C@@H](O)[C@H]1C(=O)N2C(C(=O)O)=C(S[C@@H]3CN[C@H](C(=O)N(C)C)C3)[C@H](C)[C@H]12 [MEROPENEM],MIC,Escherichia coli [1],0.06 µg/mL
same,MIC,Staphylococcus aureus [2],32 µg/mL
same,MIC,Pseudomonas aeruginosa [3],1 µg/mL
same,MIC,Escherichia coli [4],0.03 µg/mL
same,MIC,Staphylococcus aureus [6],0.06 µg/mL
same,MIC,Enterobacter cloacae [10],0.25 µg/mL
same,MIC,Klebsiella pneumoniae [11],0.06 µg/mL
same,MIC,Klebsiella aerogenes,2 µg/mL
